Screening results from PubChem BioAssay.
Compounds with a hit are over-represented: about 3.7% of the library has one in this group of screens.
KCNQ1 inh – inhibitors of human KCNQ1 channel, primary screen, cell-based, thallium flux, high-throughput. AID 2642, 2010. CHO-K1 KCNQ1, FluxOR thallium flux fluorescence; hits give high values. Potassium voltage-gated channel subfamily KQT member 1 (Homo sapiens), P51787. B-score at 10 µM. 1.3% of 310,000 active;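 active means compounds whose thallium flux B-score, printed positive for inhibition, exceeds three library SD while starting fluorescence stays within three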;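 further: channel opened by potassium depolarization with thallium stimulus after 20 min compound exposure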
KCNK3 block – human KCNK3 channel inhibitors, primary screen, CHO cells, FluxOR thallium flux, B-score. AID 602410, 2012. 0.84% of 340,000 active. FluxOR fluorescence; hits give low values. B-score at 10 µM. Potassium channel subfamily K member 3 (Homo sapiens), O14649;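 active means B-score under library mean minus 4 SD, starting fluorescence ratio at most library mean plus 5 SD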;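 further: more negative B-score means stronger inhibition of thallium flux through KCNK3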
Target sequence (O14649 whole entry, looked up): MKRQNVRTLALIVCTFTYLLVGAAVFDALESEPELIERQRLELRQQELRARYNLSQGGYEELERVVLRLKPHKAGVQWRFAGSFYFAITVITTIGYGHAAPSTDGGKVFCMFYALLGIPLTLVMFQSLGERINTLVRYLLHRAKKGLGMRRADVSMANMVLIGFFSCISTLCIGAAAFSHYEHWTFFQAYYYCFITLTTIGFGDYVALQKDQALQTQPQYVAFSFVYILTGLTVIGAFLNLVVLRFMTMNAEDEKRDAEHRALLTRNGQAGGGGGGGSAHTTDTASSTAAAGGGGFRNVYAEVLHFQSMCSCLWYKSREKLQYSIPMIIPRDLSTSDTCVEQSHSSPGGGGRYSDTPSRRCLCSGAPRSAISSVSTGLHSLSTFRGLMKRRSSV
Kir21 inh – inhibitors of mouse Kir2.1 inward-rectifier potassium channel | HEK293-Kir2.1, FluxOR thallium flux fluorescence; hits give low values | B-score at 10 µM | 0.85% of 310,000 active;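 active means fluorescence ratio B-score at or below minus 3 SD of library scores, with starting-brightness B-score within 2 SD, cut at about -4.2 in these data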;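 further: channel flux triggered by added potassium and thallium sulfate stimulus; B-score of peak minus minimum fluorescence over baseline after thallium stimulus; more negative B-score means stronger Kir2.1 block with less thallium influx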
KCNQ1 act – potentiators or activators of KCNQ1 channel, primary screen, cell-based, thallium flux, high-throughput; CHO-K1 KCNQ1, thallium flux FluxOR fluorescence; hits give high values; 0.35% of 310,000 active; Potassium voltage-gated channel subfamily KQT member 1 (Homo sapiens), P51787; B-score at 10 µM;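 active means fluorescence ratio B-score, a plate-corrected score, at least three library SD, with initial intensity B-score within 5 SD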
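Test system: CHO-K1 cells stably expressing KCNQ1 / Medium: assay buffer / Also added: depolarizing K+/Tl+ stimulus, K2SO4 and Tl2SO4 each 12.5 mM in 5x stock / Incubation: 90 min dye loading and 20 min compound exposure, both at room temperature / Signal: thallium influx via FluxOR fluorescence, kinetic imaging / Evaluation: B score of baseline-normalized fluorescence ratio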
KCNK9 block – KCNK9 potassium channel inhibitors, primary screen, HEK293 cells, thallium flux; 1.2% of 310,000 active; FluxOR thallium flux fluorescence; hits give low values; B-score at 10 µM; Potassium channel subfamily K member 9 (Homo sapiens), Q9NPC2;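 active means ratio B-score over 3 SD below the library mean, with starting fluorescence within 5 SD of its mean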;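 further: negative B-score means less thallium flux so channel inhibition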
hERG rescue – hERG rescue from dofetilide block, primary screen, cell-based, CHO-hERG, FluxOR thallium flux, dofetilide IC70 | activation (rescue from dofetilide block), less the hit threshold, % at 10 µM | 0.51% of 310,000 active | dofetilide IC70 present | Voltage-gated inwardly rectifying potassium channel KCNH2 (Homo sapiens), Q12809;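 active means activation above the mean of controls blocked by dofetilide plus 5 SD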;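 further: thallium influx through hERG after potassium depolarization seen as dye fluorescence rise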
* hit, by the source's call; i = inactive; x = no result shown.

SMILES	KCNQ1 inh	KCNK3 block	Kir21 inh	KCNQ1 act	KCNK9 block	hERG rescue
Cc1cc(Nc2ccccc2)n(C(=O)c2ccc(Cl)cc2)n1	i	i	-0.31	i	-6.64*	-7.4
OCCN1CCN(CC#CCC(c2ccccc2)c2ccccc2)CC1	i	i	-5.67*	i	i	-3.7
CC(C)(C)c1cc(CCC(=O)NNC(=S)NC(=O)c2ccccc2)cc(C(C)(C)C)c1O	i	i	0.07	36*	i	-8.0
CC(C)(C)c1cc(O)c(C(C)(C)C)cc1O	i	x	0.79	8*	-8.51*	-9.0
O=c1c2ccc(Cl)cc2nc(-c2cccc(C(F)(F)F)c2)n1O	i	i	-1.31	136*	i	74.7*
CCOC(=O)C(C(=O)OCC)C(C(=O)OCC)N1CCOCC1 (configuration not stated)	i	i	0.57	10*	i	-4.9
CCCCN(C)CC(O)Cn1cc(/C=C/C(=O)c2cccs2)c2ccccc21 (configuration not stated)	8*	i	-7.03	i	i	-31.7
CC(C)CC1C2C(=O)N(c3ccccc3)C(=O)C2ON1c1ccccc1 (configuration not stated)	i	i	-0.27	i	i	-11.0
CCOc1ccc(C(=O)Nc2ccc(NC(=O)c3ccccc3)cc2)cc1Br	i	i	0.11	i	i	-6.7
CCN(Cc1ccccc1)C(c1ccncc1)c1nnnn1C(C)(C)C (configuration not stated)	i	i	-0.25	i	i	0.2
CC1CCN(Cc2nc(-c3ccccc3)no2)CC1	i	i	-0.76	i	i	-11.5
CC1CCN(C(=O)/C(=C/c2ccccc2Cl)c2ccccc2)CC1	i	i	-0.64	i	-6.72*	-12.2
CCOc1ccc(-c2nc(CSCC(=O)NC3CC3)c(C)o2)cc1	i	i	0.42	i	i	-5.7
COc1ccc(Cl)cc1S(=O)(=O)N1CCN=C1Cc1ccccc1	i	i	-5.1*	i	i	-10.5
CS(=O)(=O)Nc1ccccc1C(=O)NCCSc1ccc(Cl)cc1	i	i	-3.72	i	i	-12.6
NCC(c1ccc(Cl)cc1Cl)c1c[nH]c2ccccc12 (configuration not stated)	i	i	-8.72*	i	i	-8.4
Cc1ccc(CNC(=O)/C=C/c2ccc(Br)o2)cc1	i	i	2.15	i	i	-13.0
CCC(C)NC(=O)c1ccc(CSCc2ccccc2Cl)o1 (configuration not stated)	i	i	0.02	i	-6.7*	1.5
Cc1ccc(C)c(N=Nc2ccc(O)c3ncccc23)c1	i	i	0.98	i	i	-6.1
O=C(CC1C(=O)NCCN1Cc1ccccc1C(F)(F)F)NCCc1ccccn1 (configuration not stated)	i	i	-0.88	i	i	-3.2
COc1cccc(CN2CCCC(C(=O)c3ccc4c(c3)OCO4)C2)c1OC (configuration not stated)	i	i	-0.12	i	i	-6.1
COCCn1nnnc1C(c1cccs1)N1CCN(c2cc(C)ccc2C)CC1 (configuration not stated)	i	-9.2*	-0.96	i	-7.98*	-7.8
CCOC(=O)/C(C#N)=C/c1ccc(OC)c(OC)c1	i	i	0.36	i	i	-9.6
N=C1S/C(=C\c2ccc(-c3cccc(Cl)c3)o2)C(=O)N1c1nccs1	i	i	1.91	i	i	25.8*
Cc1ccc(S(=O)(=O)N2CCN(C(=O)COC(=O)c3ccc(Br)o3)CC2)c(C)c1	i	i	-0.3	i	i	-13.1
SMILES	KCNQ1 inh	KCNK3 block	Kir21 inh	KCNQ1 act	KCNK9 block	hERG rescue
Cc1[nH]n2c(=O)cc(-c3ccc([N+](=O)[O-])cc3)nc2c1-c1ccccc1	7*	i	-0.14	i	i	-8.5
Cc1ccc(C(=O)CC(=O)c2cccc(F)c2)c(O)c1	i	i	-1.36	16*	i	10.5*
CCOC(=O)c1cc(C#N)c(SCC(N)=O)[nH]c1=O	i	i	-1.2	i	i	-10.6
Cc1cc(N2CCN(C)CC2)nc2ccc(NC(=S)NCCN3CCc4ccccc4C3)cc12	i	i	-4.65*	i	i	-12.1
CCN(CC)CCCNc1nc2cc(OC)c(OC)cc2c2nc(-c3cccnc3)nn12	11*	i	0.03	i	i	-7.3
CC1CCN(CCOCCOc2ccccc2-c2ccccc2)CC1	i	i	-5.49*	i	i	-11.2
O=C(N/C(=C\c1ccc(-c2ccccc2)o1)C(=O)N1CCOCC1)c1ccccc1	x	i	x	x	x	x
CCOc1ccc(OCCNC(=O)c2ccc3c(c2)nnn3CC)cc1	x	i	x	x	x	x
O=C1c2ccccc2C(=O)N1Cc1nc2ccccc2c(=O)n1CCCn1ccnc1	i	i	-3.4	i	i	9.8*
COc1ccc(NC(=O)c2ccc(OCc3c(C)noc3C)c(OC)c2)cn1	i	i	-0.87	i	i	-8.2
COCCn1c(SCC(=O)Nc2cc(C)on2)nnc1-c1ccccc1	i	i	0.27	i	i	-5.3
N#C/C(=C\c1ccc(Sc2ccccc2)o1)c1nc2ccccc2[nH]1	i	i	-0.31	i	i	-11.1
COc1ccccc1NC(=O)C(C)N(C)CC(=O)Nc1cccc2ccccc12 (configuration not stated)	x	i	x	x	x	x
CC(N=c1ccccn1C(=O)Nc1cccc(C(F)(F)F)c1)c1ccco1 (configuration not stated)	9*	i	0.49	i	i	-5.7
COc1cc(OC)cc(C(=O)NC(=S)N2CCCCCC2)c1	i	i	0.08	i	i	10.4*
CC(=O)c1c(C)[nH]c(C(=O)CSc2nnc(C)s2)c1C	i	i	-0.01	i	i	-6.2
